In ChEMBL document CHEMBL1139934, “Synthesis and biological activity of imidazopyridine anticoccidial agents: part I” (Eur J Med Chem, 2007):

Tests used:
[1] = test system: Eimeria maxima; test: Anticococcidal activity against Eimeria maxima in Chick assessed as reduction in oocyte at 25 ppm relative to control; format: functional; set-up: scale not given: the % may be the effect or the level left
In short: (§1)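 Expanded Mini-Assay Coccidiosis (ExMAC) in chickens infected with E. tenella, E. acervulina, E. mitis and E. maxima. Compound given in the feed at the stated ppm. Efficacy for each species is scored 0 to 4 from the percent oocyst reduction relative to an untreated control. Where a compound was tested more than once, all values are reported.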

[2] = test system: Eimeria acervulina; test: Anticococcidal activity against Eimeria acervulina in Chick assessed as reduction in oocyte at 12.5 ppm relative to control; format: functional; set-up: scale not given: the % may be the effect or the level left; in short: as §1
[3] = test system: Eimeria acervulina; test: Anticococcidal activity against Eimeria acervulina in Chick assessed as reduction in oocyte at 25 ppm relative to control; format: functional; set-up: scale not given: the % may be the effect or the level left; in short: as §1
[4] = test system: Eimeria mitis; test: Anticococcidal activity against Eimeria mitis in Chick assessed as reduction in oocyte at 25 ppm relative to control; format: functional; set-up: scale not given: the % may be the effect or the level left; in short: as §1
[5] = test system: Eimeria tenella; test: Anticococcidal activity against Eimeria tenella in Chick assessed as reduction in oocyte at 25 ppm relative to control; format: functional; set-up: scale not given: the % may be the effect or the level left; in short: as §1
[6] = test system: Eimeria tenella; test: Anticococcidal activity against Eimeria tenella in Chick assessed as reduction in oocyte at 12.5 ppm relative to control; format: functional; set-up: scale not given: the % may be the effect or the level left; in short: as §1
[7] = target: cGMP-dependent protein kinase (Eimeria tenella, UniProt Q8MMZ8); test: Inhibition of Eimeria tenella cGMP-dependent protein kinase by Ten_K assay
In short: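 Ten_K (Tenella Kinase) assay measuring inhibition of E. tenella PKG enzyme activity. Result expressed as the concentration giving 50% inhibition (IC50, nM). Where a compound was tested more than once, all values are reported.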

[8] = test system: Eimeria mitis; test: Anticococcidal activity against Eimeria mitis in Chick assessed as reduction in oocyte at 12.5 ppm relative to control; format: functional; set-up: scale not given: the % may be the effect or the level left; in short: as §1
[9] = test system: Eimeria maxima; test: Anticococcidal activity against Eimeria maxima in Chick assessed as reduction in oocyte at 12.5 ppm relative to control; format: functional; set-up: scale not given: the % may be the effect or the level left; in short: as §1
[10] = test system: Eimeria mitis; test: Anticococcidal activity against Eimeria mitis in Chick assessed as reduction in oocyte at 6.25 ppm relative to control; format: functional; set-up: scale not given: the % may be the effect or the level left; in short: as §1
[11] = test system: Eimeria tenella; test: Anticococcidal activity against Eimeria tenella in Chick assessed as reduction in oocyte at 6.25 ppm relative to control; format: functional; set-up: scale not given: the % may be the effect or the level left; in short: as §1
[12] = test system: Eimeria acervulina; test: Anticococcidal activity against Eimeria acervulina in Chick assessed as reduction in oocyte at 6.25 ppm relative to control; format: functional; set-up: scale not given: the % may be the effect or the level left; in short: as §1

cGMP-dependent protein kinase, sequence (Q8MMZ8 whole entry): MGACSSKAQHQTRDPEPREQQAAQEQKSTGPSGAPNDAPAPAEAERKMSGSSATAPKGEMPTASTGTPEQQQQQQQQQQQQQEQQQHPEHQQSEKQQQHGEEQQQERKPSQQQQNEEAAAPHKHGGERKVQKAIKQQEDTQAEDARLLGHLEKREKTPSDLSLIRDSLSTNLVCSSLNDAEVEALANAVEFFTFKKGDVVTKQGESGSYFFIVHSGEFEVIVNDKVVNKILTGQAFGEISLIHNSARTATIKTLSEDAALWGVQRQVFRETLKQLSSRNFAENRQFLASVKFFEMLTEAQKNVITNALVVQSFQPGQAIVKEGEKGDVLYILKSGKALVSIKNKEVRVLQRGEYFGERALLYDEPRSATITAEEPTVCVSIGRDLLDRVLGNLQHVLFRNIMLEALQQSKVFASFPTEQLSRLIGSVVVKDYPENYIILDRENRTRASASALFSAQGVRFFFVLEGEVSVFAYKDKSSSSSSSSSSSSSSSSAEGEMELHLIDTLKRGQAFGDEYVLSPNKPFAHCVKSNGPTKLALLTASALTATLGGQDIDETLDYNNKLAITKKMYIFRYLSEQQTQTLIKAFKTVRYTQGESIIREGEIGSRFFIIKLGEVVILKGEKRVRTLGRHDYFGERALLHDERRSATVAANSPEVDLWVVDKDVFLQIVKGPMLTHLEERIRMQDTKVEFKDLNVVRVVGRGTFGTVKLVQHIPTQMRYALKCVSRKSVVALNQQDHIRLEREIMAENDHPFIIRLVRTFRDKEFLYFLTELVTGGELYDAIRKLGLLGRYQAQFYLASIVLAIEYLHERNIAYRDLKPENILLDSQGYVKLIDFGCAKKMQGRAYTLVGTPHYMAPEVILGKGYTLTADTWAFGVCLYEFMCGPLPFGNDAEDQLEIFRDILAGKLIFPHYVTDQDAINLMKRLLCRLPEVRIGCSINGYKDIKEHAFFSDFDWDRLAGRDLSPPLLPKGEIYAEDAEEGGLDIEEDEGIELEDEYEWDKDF

CN(C)Cc1ccn2c(-c3ccnc(NCc4cc(F)cc(F)c4)n3)c(-c3ccc(F)cc3)nc2c1
Activity [1]: 80%
Activity [2]: <50%
Activity [3]: 80%
Activity [4]: <50%
Activity [5]: 80%
Activity [6]: <50%
IC50 [7]: 0.11 nM
Activity [8]: <50%
Activity [9]: <50%

CN(C)Cc1ccn2c(-c3ccnc(NCc4ccc(Cl)cc4)n3)c(-c3ccc(F)cc3)nc2c1
Activity [1]: <50%
Activity [3]: <50%
Activity [4]: <50%
Activity [5]: <50%
IC50 [7]: 0.24 nM

CN(C)Cc1ccn2c(-c3ccnc(NCc4cccc(Cl)c4)n3)c(-c3ccc(F)cc3)nc2c1
Activity [1]: 80%
Activity [3]: <50%
Activity [4]: <50%
Activity [5]: <50%
IC50 [7]: 0.18 nM

CN(C)Cc1ccn2c(-c3ccnc(NC(=O)NC(C)(C)C)n3)c(-c3ccc(F)cc3)nc2c1
Activity [2]: 80%
Activity [6]: 80%
IC50 [7]: 4.39 nM
Activity [8]: 80%
Activity [9]: 80%

CN(C)Cc1ccn2c(-c3ccnc(N)n3)c(-c3ccc(Cl)cc3)nc2c1
Activity [2]: <50%
Activity [3]: 50%
Activity [4]: 50%
Activity [5]: 80%
Activity [6]: <50%
IC50 [7]: 0.41 nM
Activity [8]: <50%

CCCCCCNc1nccc(-c2c(-c3ccc(F)cc3)nc3cc(CN(C)C)ccn23)n1
Activity [1]: <50%
Activity [3]: <50%
Activity [4]: <50%
Activity [5]: 80%
IC50 [7]: 0.13 nM

Cc1ccccc1CNc1nccc(-c2c(-c3ccc(F)cc3)nc3cc(CN(C)C)ccn23)n1
Activity [1]: 50%
Activity [3]: <50%
Activity [4]: <50%
Activity [5]: <50%
IC50 [7]: 0.08 nM

CN(C)Cc1ccn2c(-c3ccnc(NCc4ccc(F)cc4)n3)c(-c3ccc(F)cc3)nc2c1
Activity [1]: 80%
Activity [2]: <50%
Activity [3]: 80%
Activity [4]: 80%
Activity [5]: 80%
Activity [6]: <50%
IC50 [7]: 0.066 nM
Activity [8]: <50%
Activity [9]: <50%

COC(=O)Nc1nccc(-c2c(-c3ccc(F)cc3)nc3cc(CN(C)C)ccn23)n1
Activity [1]: 80%
Activity [2]: 80%
Activity [3]: 80%
Activity [4]: <50%
Activity [5]: 80%
Activity [6]: 80%
IC50 [7]: 0.45 nM
Activity [8]: <50%
Activity [9]: 80%

CN(C)Cc1ccn2c(-c3ccnc(NCc4ccccc4F)n3)c(-c3ccc(F)cc3)nc2c1
Activity [1]: 80%
Activity [3]: <50%
Activity [4]: 80%
Activity [5]: 80%
IC50 [7]: 0.087 nM

CN(C)Cc1ccn2c(-c3nc(N)ncc3Br)c(-c3ccc(F)cc3)nc2c1
Activity [1]: 50%
Activity [3]: <50%
Activity [4]: <50%
Activity [5]: 50%
IC50 [7]: 5.8 nM

CN(C)Cc1ccn2c(-c3ccnc(N)n3)c(-c3ccc(F)cc3F)nc2c1
Activity [10]: 50%
Activity [11]: 80%
Activity [2]: 100%
Activity [3]: 100%
Activity [4]: 80%
Activity [5]: 80%
Activity [6]: 100%
IC50 [7]: 0.1 nM
Activity [8]: 80%
Activity [12]: 100%

CN(C)Cc1ccn2c(-c3ccnc(NCc4ccc(F)cc4F)n3)c(-c3ccc(F)cc3)nc2c1
Activity [1]: 80%
Activity [3]: <50%
Activity [4]: <50%
Activity [5]: <50%
IC50 [7]: 0.15 nM

CN(C)Cc1ccn2c(-c3ccnc(NCc4cc(F)ccc4F)n3)c(-c3ccc(F)cc3)nc2c1
Activity [1]: 80%
Activity [3]: <50%
Activity [4]: <50%
Activity [5]: <50%
IC50 [7]: 0.026 nM

CCCCCNc1nccc(-c2c(-c3ccc(F)cc3)nc3cc(CN(C)C)ccn23)n1
Activity [1]: 80%
Activity [3]: 80%
Activity [4]: 50%
Activity [5]: <50%
IC50 [7]: 0.1 nM

CN(C)Cc1ccn2c(-c3ccnc(NCc4cccc(F)c4F)n3)c(-c3ccc(F)cc3)nc2c1
Activity [1]: <50%
Activity [3]: <50%
Activity [4]: <50%
Activity [5]: <50%
IC50 [7]: 0.12 nM
